The source of these data is ChEMBL document CHEMBL1150763, “Discovery of imidazo[1,5-c]imidazol-3-ones: weakly basic, orally active factor Xa inhibitors” (J Med Chem, 2008).

Data set [1] deals with Coagulation factor X (Homo sapiens, UniProt P00742). In words: Inhibition of human factor 10a.
For data set [2], the system named is Plasma. In words: Anticoagulant potency in human plasma assessed as concentration required to double the time to clot formation by PT assay. The data set is classed as functional. Summed up: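 Human normal plasma mixed with compound dilutions in DMSO (1.5 µL into 48.5 µL), preincubated 4 min at 37 °C, clotting started with thromboplastin and timed on an automatic coagulometer. Prolongation relative to DMSO; concentration doubling clotting time derived by least-squares regression; mean of duplicates.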

In data set [3] the test system is Plasma. The data set can be described thus: Anticoagulant potency in mouse plasma assessed as concentration required to double the time to clot formation by PT assay. The format is functional.
Data set [4] relates to Plasma. In words: Anticoagulant activity in mouse plasma assessed as ratio of prothrombin time in drug to untreated control at 30 mg/kg, po. The data set is classed as functional. Summed up: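 Male ICR mice (30-35 g), fasted >12 h, dosed orally at 30 mg/kg as suspension in 0.5% methylcellulose; vehicle controls. Citrated aortic blood drawn 1 h post-dose under pentobarbital anaesthesia, spun 1000g 10 min to platelet-poor plasma. PT on 50 µL plasma preincubated 4 min at 37 °C, started with thromboplastin; clotting time expressed relative to control group (n = 3).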

Data set [5] has as its target CYP3A4 (Homo sapiens, UniProt P08684). The data set can be described thus: Inhibition of CYP3A4 expressed in human B-lymphoblastoid cells at 10 uM. The data set is classed as ADME, cell-based. Summed up: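 Recombinant CYP3A4 (10 nM, from CYP3A4-expressing human B-lymphoblastoid cells) incubated with 100 µM testosterone and 10 µM test compound for 30 min at 37 °C; 6β-hydroxytestosterone formation quantified by HPLC-UV.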

The nature of data set [6]: Basicity, pKa by titration method. The format is physicochemical.
A short description of data set [7]: physchem. To be noted: buffer, pH 7.4.

Molecules are shown by their SMILES.

CYP3A4, sequence (P08684 whole entry): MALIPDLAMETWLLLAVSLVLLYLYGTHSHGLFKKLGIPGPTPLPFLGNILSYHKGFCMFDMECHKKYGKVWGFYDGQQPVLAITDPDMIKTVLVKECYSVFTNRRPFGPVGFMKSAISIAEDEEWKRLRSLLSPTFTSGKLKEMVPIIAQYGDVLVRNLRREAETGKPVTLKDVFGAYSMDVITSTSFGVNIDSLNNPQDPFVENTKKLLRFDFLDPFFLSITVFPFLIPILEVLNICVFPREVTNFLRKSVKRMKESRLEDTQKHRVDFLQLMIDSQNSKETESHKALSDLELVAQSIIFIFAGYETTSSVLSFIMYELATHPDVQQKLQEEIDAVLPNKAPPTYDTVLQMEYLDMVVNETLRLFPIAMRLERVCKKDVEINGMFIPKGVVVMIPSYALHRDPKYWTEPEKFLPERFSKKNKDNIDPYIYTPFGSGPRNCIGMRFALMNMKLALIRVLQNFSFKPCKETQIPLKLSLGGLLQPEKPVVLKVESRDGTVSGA
Coagulation factor X, sequence (P00742 41-179 limits assumed): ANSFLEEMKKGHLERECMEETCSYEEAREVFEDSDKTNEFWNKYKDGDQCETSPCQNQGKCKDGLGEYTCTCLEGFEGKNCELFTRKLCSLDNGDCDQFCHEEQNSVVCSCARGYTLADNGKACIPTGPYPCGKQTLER
Coagulation factor X, sequence (P00742 235-488 limits assumed): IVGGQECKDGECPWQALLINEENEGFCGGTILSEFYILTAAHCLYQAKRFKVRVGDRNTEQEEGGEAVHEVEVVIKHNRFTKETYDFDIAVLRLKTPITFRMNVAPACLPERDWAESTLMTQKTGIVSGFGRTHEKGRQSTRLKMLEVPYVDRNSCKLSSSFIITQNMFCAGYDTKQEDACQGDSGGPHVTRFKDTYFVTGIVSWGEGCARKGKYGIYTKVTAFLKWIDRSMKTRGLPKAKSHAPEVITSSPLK

In data set [1], `O=C(CCS(=O)(=O)c1ccc2cc(Cl)ccc2c1)N1CCN(c2cccc3nc(CO)cn23)CC1` had an IC50 of 9.7 nM.
For the compound `Cn1ccnc1C1CCN(C(=O)CCS(=O)(=O)c2ccc3cc(Cl)ccc3c2)CC1`, the concentration for half-maximal inhibition (IC50) in data set [1] was determined as 56 nM. Besides, in data set [2], the Activity was 2.1 µM.
Take `Cc1nccn1CCCC1CCN(C(=O)CCS(=O)(=O)c2ccc3cc(Cl)ccc3c2)CC1`: 460 nM corresponded to half-maximal inhibition in data set [1] (IC50). For the same compound, the Activity in data set [2] is more than 10 µM.
Take `CCCc1nccn1C1CCN(C(=O)CCS(=O)(=O)c2ccc3cc(Cl)ccc3c2)CC1`: 230 nM corresponded to half-maximal inhibition in data set [1] (IC50). For the same compound, the Activity in data set [2] is 2 µM.
For `O=C(CCS(=O)(=O)c1ccc2cc(Cl)ccc2c1)N1CCC(n2ccnc2)CC1`, in that order: 1400 nM and 7 µM.
In data set [1], `Cc1nccn1C1CCN(C(=O)CCS(=O)(=O)c2ccc3cc(Cl)ccc3c2)CC1` came in with an IC50 of 170 nM. Also, the Activity in data set [2] stood at 0.99 µM; in data set [3], 3.3 µM. Besides, in data set [4], the Ratio is 1.1. Besides, the inhibition at 10 µM in data set [5] amounted to 34%.
Regarding `O=C(CCS(=O)(=O)c1ccc2cc(Cl)ccc2c1)N1CCC(c2ncc[nH]2)CC1`, it took 1600 nM to reach half-maximal inhibition in data set [1] (IC50). Further, in data set [2], the Activity was more than 10 µM.
Consider `Cc1ncc(C2CCN(C(=O)CCS(=O)(=O)c3ccc4cc(Cl)ccc4c3)CC2)[nH]1`, for which half-maximal inhibition in data set [1] (IC50) required 120 nM. Moreover, the Activity in data set [2] was found to be 2.5 µM. The same compound yielded a pKa in data set [6] of 7.9. Besides, the logD in data set [7] came to 2.
Regarding `Cc1ncc(C2CCN(C(=O)CCS(=O)(=O)c3ccc4cc(Cl)ccc4c3)CC2)n1C`, the values for the Activity in data set [2] and in data set [3] were 0.56 µM and 3.4 µM, respectively. In data set [6], this compound displayed a pKa of 8.2. This compound also registered an inhibition at 10 µM in data set [5] of 25%.
In data set [1], `CCc1nccn1C1CCN(C(=O)CCS(=O)(=O)c2ccc3cc(Cl)ccc3c2)CC1` returned an IC50 of 160 nM. For the same compound, the Activity in data set [2] is 1 µM.
Take `Cc1ncc2n1C(=O)N(N1CCN(C(=O)CCS(=O)(=O)c3ccc4cc(Cl)ccc4c3)CC1)C2`: the 50% inhibitory concentration (IC50) in data set [1] stood at 6.9 nM. Further, the Activity in data set [2] came out at 0.61 µM; in data set [3], 0.9 µM. In addition, in data set [6], the pKa is 5. Moreover, the Ratio in data set [4] was 2.8. In addition, the inhibition at 10 µM in data set [5] turned out to be 38%. This compound had a logD in data set [7] of 2.1.
In turn, `O=C(CCS(=O)(=O)c1ccc2cc(Cl)ccc2c1)N1CCC(c2cnc3ccccn23)CC1` yielded a half-maximal inhibitory concentration (IC50) in data set [1] of 12 nM. The Activity in data set [2] was 2.2 µM. In data set [6], this compound showed a pKa of 5.9. In data set [7], this compound registered a logD of 2.5.
`O=C(CCS(=O)(=O)c1ccc2cc(Cl)ccc2c1)N1CCC(c2cnc[nH]2)CC1` came in with an IC50 in data set [1] of 170 nM. For the same compound, in data set [2], the Activity was determined as 3 µM. Moreover, in data set [6], the pKa was 6.9. Further, in data set [7], the logD was 2.
`Cc1nc(C)n2c1CN(C1CCN(C(=O)CCS(=O)(=O)c3ccc4cc(Cl)ccc4c3)CC1)C2=O`: in data set [1], the IC50 was 5.3 nM. Besides, the Activity worked out at 1.2 µM in data set [2] and 2.5 µM in data set [3]. In data set [6], this compound showed a pKa of 5.4. For the same compound, in data set [4], the Ratio is listed as 2. The compound also displayed an inhibition at 10 µM in data set [5] of 62%. The same compound showed a logD in data set [7] of 2.5.
On to `Cc1nccn1CCCCC1CCN(C(=O)CCS(=O)(=O)c2ccc3cc(Cl)ccc3c2)CC1`, for which inhibition in data set [1] was half-maximal at 300 nM (IC50). The Activity in data set [2] is more than 10 µM.
On to `Cc1nccn1CC1CCN(C(=O)CCS(=O)(=O)c2ccc3cc(Cl)ccc3c2)CC1`, for which it took 910 nM to reach half-maximal inhibition in data set [1] (IC50). In addition, in data set [2], the Activity stood at 7.7 µM.
For the compound `Cc1nccn1CCC1CCN(C(=O)CCS(=O)(=O)c2ccc3cc(Cl)ccc3c2)CC1`, the IC50 in data set [1] was found to be 37 nM. In addition, the results for the Activity in data set [2] and in data set [3] were 0.91 µM and 1.7 µM, respectively. For the same compound, the pKa in data set [6] was found to be 7.9. Besides, the Ratio in data set [4] is reported as 1.1. Besides, the inhibition at 10 µM in data set [5] amounted to 38%. The compound also came in with a logD in data set [7] of 2.2.
In turn, `O=C(CCS(=O)(=O)c1ccc2cc(Cl)ccc2c1)N1CCC(c2cnc3n2CCCC3)CC1` showed an IC50 in data set [1] of 23 nM. Also, the Activity in data set [2] was found to be 0.48 µM; in data set [3], 3 µM. In data set [6], this compound yielded a pKa of 8.2. Moreover, the Ratio in data set [4] was found to be 1.1. In addition, 10 µM produced 42% inhibition in data set [5]. The compound also gave a logD in data set [7] of 2.2.
With `Cc1nccn1CCN1CCN(C(=O)CCS(=O)(=O)c2ccc3cc(Cl)ccc3c2)CC1`, in data set [1], the IC50 is 54 nM. The Activity in data set [2] came out at 0.99 µM; in data set [3] it was 2.1 µM. The Ratio in data set [4] is recorded as 1.1. Testing at 10 µM in data set [5] gave an inhibition of 53%.
As for `Cn1cncc1C1CCN(C(=O)CCS(=O)(=O)c2ccc3cc(Cl)ccc3c2)CC1`, the half-inhibitory concentration (IC50) in data set [1] turned out to be 56 nM. Further, the Activity in data set [2] was found to be 0.49 µM; in data set [3], 2.7 µM. For the same compound, in data set [6], the pKa came to 7.2. The Ratio in data set [4] is given as 1.2. This compound also returned an inhibition at 10 µM in data set [5] of 82%. This compound also gave a logD in data set [7] of 2.
